Exocytosis inh: LAMP-1 surface exposure blockers, TALL-104 cells – cell-based, flow cytometry, MLPCN library, primary screen; TALL-104 LAMP-1 surface exposure; cells stimulated with thapsigargin and PMA; inhibition, % at 10 µM; 360,000 tested, 0.66% active; AID 651702, 2012;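 active = inhibition above about 55%, limit read from the data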
ABHD5 PLIN5 PPI: ABHD5-PLIN5 interaction inhibitors, primary screen, cell lysate, split luciferase complementation, luminescence | inhibition, % at 4 µM | Split G. princeps luciferase complementation, 4 h | Perilipin-5 (Homo sapiens) + 1-acylglycerol-3-phosphate O-acyltransferase ABHD5 (Homo … | 360,000 tested, 0.78% active;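 active = inhibition above the mean inhibition across every tested compound plus 3 SD, cut at about 22% in these data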
Target sequence (Q00G26 whole entry, looked up): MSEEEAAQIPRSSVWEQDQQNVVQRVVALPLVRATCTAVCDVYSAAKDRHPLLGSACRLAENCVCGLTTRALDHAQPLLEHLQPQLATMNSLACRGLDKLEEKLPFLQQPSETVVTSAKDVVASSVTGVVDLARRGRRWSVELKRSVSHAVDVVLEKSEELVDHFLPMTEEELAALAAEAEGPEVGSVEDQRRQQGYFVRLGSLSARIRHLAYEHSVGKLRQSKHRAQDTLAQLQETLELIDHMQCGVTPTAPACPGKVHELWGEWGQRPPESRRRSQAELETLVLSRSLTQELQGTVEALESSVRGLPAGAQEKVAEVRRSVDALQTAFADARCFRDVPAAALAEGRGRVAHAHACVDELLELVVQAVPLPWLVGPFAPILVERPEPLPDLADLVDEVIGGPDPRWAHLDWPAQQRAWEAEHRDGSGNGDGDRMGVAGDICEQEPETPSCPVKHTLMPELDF
Target sequence (Q8WTS1 whole entry, looked up): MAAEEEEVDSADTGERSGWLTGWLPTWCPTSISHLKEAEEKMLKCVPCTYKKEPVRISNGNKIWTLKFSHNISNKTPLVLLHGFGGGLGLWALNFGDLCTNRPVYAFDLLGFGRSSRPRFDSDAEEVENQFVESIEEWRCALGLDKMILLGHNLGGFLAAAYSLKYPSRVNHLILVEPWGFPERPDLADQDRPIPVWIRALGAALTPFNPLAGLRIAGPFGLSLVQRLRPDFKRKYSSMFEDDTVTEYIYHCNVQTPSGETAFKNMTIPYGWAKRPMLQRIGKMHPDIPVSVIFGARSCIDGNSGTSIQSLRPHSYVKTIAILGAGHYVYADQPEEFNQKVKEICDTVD
HKDC1 inhibitor: HKDC1 hexokinase inhibitors, primary screen, biochemical, fluorescence, uHTS | Q2TB90 | recombinant HKDC1, G6PDH/diaphorase resazurin coupled fluorescence | inhibition, % at 20 µM | 340,000 tested, 0.16% active;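 active = inhibition above about 35% when tested at 20 µM, limit read from the data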
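Material: recombinant HKDC1 hexokinase; Amount: HKDC1 at 5 µg/mL; Medium: Tris pH 8.0 buffer with MgCl2, Tween-20, BSA, BME; Schedule: 90 min reaction incubation at room temperature, dark; Technique: coupled resazurin fluorescence, excitation 525 nm, emission 613 nm.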
PfG6PD inh: PfG6PD enzyme inhibitors, primary screen, biochemical, fluorescence intensity, uHTS | glucose-6-phosphate dehydrogenase-6-phosphogluconolactonase (Plasmodium falciparum 3D7) | PfGluPho enzyme, NADPH resazurin-diaphorase fluorescence | inhibition, % at 20 µM | 350,000 tested, 0.78% active | AID 504690, 2011;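 active = inhibition reaching at least a set limit at 20 µM in the primary screen, cut at about 59% in these data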
HKDC1 act conf2: HKDC1 hexokinase activators, confirmation, biochemical, single concentration | shares compounds with HKDC1 inhibitor | inhibition, % at 20 µM | recombinant HKDC1, G6PDH/diaphorase resazurin fluorescence; stronger effect = lower value | 740 tested, 14% active | AID 504708, 2011;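 active = inhibition at or below a set negative limit, negative inhibition meaning the enzyme was activated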
PfGluPho conf: PfG6PD inhibitors, hit retest, confirmation, biochemical, fluorescence intensity, single concentration; shares compounds with PfG6PD inh; recombinant PfGluPho, NADPH-diaphorase-resazurin fluorescence; inhibition, % at 20 µM; 2,400 tested, 34% active;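 active = inhibition of at least 50% at 20 µM in any single replicate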
Diaph ctr 10uM: diaphorase inhibitors and chemical oxidizers, confirmation, counter-screen for P. falciparum G6PD inhibitor project, biochemical, fluorescence intensity, 10 µM NADPH. 820 tested, 39% active. shares compounds with PfG6PD inh. diaphorase-coupled resazurin reduction, NADPH 10 uM. inhibition, % at 20 µM;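 active = average inhibition reaching 50% or more with the compound at 20 µM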;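 also: resorufin red fluorescence formed as diaphorase reduces resazurin using NADPH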
Diaphorase 30uM: diaphorase inhibitors and chemical oxidizers, confirmation, counter-screen for P. falciparum G6PD inhibitor project, biochemical, fluorescence intensity, 30 µM NADPH. shares compounds with PfG6PD inh. Diaphorase/resazurin coupled assay, resorufin fluorescence. inhibition, % at 20 µM. 820 tested, 29% active;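 active = inhibition averaging 50% or more, tested at 20 µM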
Of the large screens only hits and unclear results are named; the others gave an inactive call (follow-up assays come after a bar, where shown). Shown are actives, neighbours in structure and some others; about 2.2% of the full set was active somewhere.

COc1ccc(S(=O)(=O)/N=C2\C=C(Nc3ccc(O)cc3)C(=O)c3ccccc32)cc1	Exocytosis inh 68, HKDC1 inhibitor 42, PfG6PD inh 109 | HKDC1 act conf2 inactive | PfGluPho conf 52 | Diaph ctr 10uM inactive | Diaphorase 30uM inactive
COc1cc(/C=C2\SC(=O)N(c3cccc(Cl)c3)C2=O)cc([N+](=O)[O-])c1O	HKDC1 inhibitor 51 | HKDC1 act conf2 inactive
COc1ccccc1C1NC(=O)NC(C)=C1C(=O)OC1CCC(C)CC1 (configuration not stated)	none
CCCC(C(=O)Nc1ccc(S(=O)(=O)Nc2nccs2)cc1)c1ccccc1 (configuration not stated)	none
COc1cc(Cl)ccc1OCc1cc(C(=O)NCCCN2CCCC2=O)no1	none
COC(=O)c1ccc(NC(=S)NC2CCc3ccccc32)cc1 (configuration not stated)	none
Nc1nc(N2CCN(c3ccccn3)CC2)nc2ccccc12	none | HKDC1 act conf2 -44
CCCCCCN1C[C@H](n2cc(-c3ccc(F)cc3)nn2)[C@@H](O)C[C@@H]1c1ccccc1	none (no result: HKDC1 inhibitor)
Cc1ccc(/C=C/C(=O)c2ccc([N+](=O)[O-])o2)cc1	HKDC1 inhibitor 46.0 (no result: Exocytosis inh, ABHD5 PLIN5 PPI) | HKDC1 act conf2 inactive
O=C(COC(=O)c1ccc([N+](=O)[O-])o1)Nc1ccc2c(c1)OCO2	none
CCOC(=O)C1=C(Cc2ccc(F)cc2)C(=O)c2ccccc2C1=O	Exocytosis inh 100.1, ABHD5 PLIN5 PPI 46.9, HKDC1 inhibitor 72.7, PfG6PD inh 97.9 | HKDC1 act conf2 inactive
CCN(C(=O)CN1CCCC(C)C1)c1c(N)n(Cc2ccccc2)c(=O)[nH]c1=O (configuration not stated)	none
CC1(OC(=O)C2CCCC2)C(=O)C=C2C=C(c3ccsc3)N(CCc3c[nH]c4ccccc34)C=C2C1=O (configuration not stated)	HKDC1 inhibitor 35, PfG6PD inh 78 | HKDC1 act conf2 inactive | PfGluPho conf 66 | Diaph ctr 10uM inactive | Diaphorase 30uM inactive
O=C(C[n+]1ccc2ccccc2c1)c1ccccc1	none
CC(=O)Nc1ccc(NC2=C/C(=N/S(=O)(=O)c3cccs3)c3ccccc3C2=O)cc1	HKDC1 inhibitor 44, PfG6PD inh 87 | HKDC1 act conf2 inactive | PfGluPho conf 73 | Diaph ctr 10uM 73 | Diaphorase 30uM 76
COc1cccc2cc(C(=O)Nc3ccc(F)cc3)c(=Nc3ccc(C(=O)O)cc3)oc12	HKDC1 inhibitor 77.0 | HKDC1 act conf2 inactive
Cc1ccccc1NC1=C/C(=N\S(=O)(=O)c2ccc(C(=O)O)cc2)c2ccccc2C1=O	HKDC1 inhibitor 70, PfG6PD inh 78 | HKDC1 act conf2 inactive | PfGluPho conf 61 | Diaph ctr 10uM 59 | Diaphorase 30uM 52
CCOC(=O)c1c(C)sc2c1N(C(=O)CCl)c1cc(Cl)ccc1S2	HKDC1 inhibitor 45.5 | HKDC1 act conf2 inactive
CCc1ccc(C(C(=O)NCc2ccc(F)cc2)N(C(=O)c2csnn2)C2CC2)cc1 (configuration not stated)	none
Cc1ccc(OCCn2cc(C=O)c3ccccc32)cc1	none
COc1ccccc1CNC(=O)CCS(=O)(=O)c1ccc2c(c1)CCN2C(C)=O	none
COc1cc2c(cc1OC)-c1cc(NCc3ccccn3)nc(=O)n1CC2	HKDC1 inhibitor 59 | HKDC1 act conf2 inactive
COc1cc(/C=C2\SC(=O)N(c3ccc(Cl)cc3)C2=O)cc([N+](=O)[O-])c1O	HKDC1 inhibitor 44 | HKDC1 act conf2 inactive
Oc1ccc(O)c(Cc2nc3ccccc3s2)c1	HKDC1 inhibitor 45.4 | HKDC1 act conf2 inactive
CCc1nc2ccc(C(=O)N(C)CCN(C)C)cn2c1N(C)CCC(C)C	none (no result: HKDC1 inhibitor, PfG6PD inh)
CCN1CCN(C(=O)Cn2cnc3sc(C)c(S(=O)(=O)N4CCN(c5ncccn5)CC4)c3c2=O)CC1	none
Oc1ccc(/C=N/Nc2ncc(Br)cn2)c(O)c1	HKDC1 inhibitor 39 | HKDC1 act conf2 inactive
O=[N+]([O-])c1ccc(NN=Cc2ccc(O)cc2O)nc1	HKDC1 inhibitor 37 | HKDC1 act conf2 inactive
O=C(Nc1ccc2nc3n(c(=O)c2c1)CCCCC3)c1cc([N+](=O)[O-])ccc1F	none
O=C(O)c1ccc(-c2ccc(/C=c3/sc4nc5ccccc5n4c3=O)o2)cc1Cl	HKDC1 inhibitor 45 | HKDC1 act conf2 inactive
Cn1cccc1C(=O)NC(=O)COC(=O)c1cc(Cl)ccc1[N+](=O)[O-]	none
O=C1C2C(C(=O)N1CCN1CCN(Cc3ccc([N+](=O)[O-])cc3)CC1)[C@H]1C=C[C@@H]2C1 (some centres not stated)	none
COc1ccc(C2=CC3=C(Br)C(=O)C(C)(OC(=O)c4cccs4)C(=O)C3=CO2)cc1 (configuration not stated)	HKDC1 inhibitor 50.0 | HKDC1 act conf2 inactive
CCCOc1ccc(C(=O)NC(=S)N2CCN(c3cc4c(cc3F)c(=O)c(C(=O)O)cn4CC)CC2)cc1	none
O=C1OC(c2ccc3ccccc3c2O)(c2ccc3ccccc3c2O)c2ccccc21	HKDC1 inhibitor 36, PfG6PD inh 75 | HKDC1 act conf2 inactive | PfGluPho conf 57 | Diaph ctr 10uM inactive | Diaphorase 30uM inactive
Cc1ccc(S(=O)(=O)N(C)C)cc1NC(=O)C(C)OC(=O)/C=C/c1cccs1 (configuration not stated)	none
O=C1C=C(NCc2ccccc2)c2ccccc2C1=O	Exocytosis inh 82, HKDC1 inhibitor 80, PfG6PD inh 118 | HKDC1 act conf2 inactive | PfGluPho conf inactive
O=c1[nH]c(/C=C\c2cccnc2)c([N+](=O)[O-])c(=O)[nH]1	none
CCOc1ccc(S(=O)(=O)N2CCC(C(=O)NCCN3CCOCC3)CC2)cc1C	none
Nc1cc(S(=O)(=O)Nc2ccccc2Cl)ccc1N1CCCC1	none
CCOc1ccc2nc3cc(N=Nc4ccc(N)nc4N)ccc3c(N)c2c1	HKDC1 inhibitor 37 | HKDC1 act conf2 inactive
COc1ccc(C2=CC3=C(Br)C(=O)C(C)(OC(=O)c4ccco4)C(=O)C3=CO2)cc1 (configuration not stated)	HKDC1 inhibitor 41.6 | HKDC1 act conf2 inactive
COc1ccc(C(=O)/C=C/c2ccsc2)cc1CSCC(=O)O	HKDC1 inhibitor 35.7 | HKDC1 act conf2 inactive

Source: PubChem (several laboratories)
